Screens as filed in PubChem BioAssay.
MrgX1 antagonist – human MrgX1 receptor antagonism, primary screen | 1.3% of 310,000 active | Q96LB2 | B-score at 10 µM | MRGX1-HEK293 calcium flux, Fluo-4, BAM8-22 antagonism; hits give low values;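 active = calcium-response B-score plate-corrected more than 3 library SD below zero, starting fluorescence within 5 deviations, no agonist response on first addition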;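 also: peak minus trough fluorescence over baseline after final BAM8-22 challenge near maximal dose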
Target sequence (Q96LB2 whole entry, looked up): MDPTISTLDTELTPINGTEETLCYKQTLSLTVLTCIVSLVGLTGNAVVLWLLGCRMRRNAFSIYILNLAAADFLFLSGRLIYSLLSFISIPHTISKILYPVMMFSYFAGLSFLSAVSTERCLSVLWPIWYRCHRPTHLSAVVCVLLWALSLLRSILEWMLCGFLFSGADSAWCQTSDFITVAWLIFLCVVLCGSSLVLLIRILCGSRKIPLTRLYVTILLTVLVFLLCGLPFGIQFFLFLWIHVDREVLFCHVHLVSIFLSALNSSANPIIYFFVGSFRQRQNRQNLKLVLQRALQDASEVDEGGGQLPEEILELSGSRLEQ
MrgX1 PAM – human MrgX1 positive allosteric modulation, primary screen. B-score at 10 µM. MrgX1-HEK293, Fluo-4 calcium flux, FDSS; hits give high values. AID 588675. Q96LB2. 0.63% of 310,000 active;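 active = plate-corrected calcium response at least 3 library SD above typical, normal starting fluorescence, not activating the receptor alone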;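 also: compound read alongside a low EC10 to EC30 dose of BAM8-22 agonist; peak minus trough fluorescence over baseline measured at the second addition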
RGS4 block – inhibitors of human RGS4. P49798. HEK293 M3R/RGS4 inducible, Fluo-4 calcium flux; hits give high values; triggered by carbachol at its EC20. B-score at 10 µM. 0.45% of 310,000 active. AID 463165;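 active = B-score, a plate-corrected calcium signal, over three deviations above library mean, with baseline fluorescence within five deviations of library mean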;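 also: RGS4 expression induced by doxycycline in cells with stable M3 receptor; B-score is computed from the integrated fluorescence ratio over baseline after carbachol; higher B-score means a larger calcium signal and so more RGS4 inhibition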
Target sequence (P49798 whole entry, looked up): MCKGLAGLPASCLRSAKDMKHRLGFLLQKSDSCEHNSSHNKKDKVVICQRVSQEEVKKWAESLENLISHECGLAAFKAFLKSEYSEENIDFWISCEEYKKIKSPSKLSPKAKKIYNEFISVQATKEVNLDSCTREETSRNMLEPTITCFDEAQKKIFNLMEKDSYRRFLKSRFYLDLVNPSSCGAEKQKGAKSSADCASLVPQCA
RGS4 pot – RGS4 potentiation or activation; 0.92% of 310,000 active; HEK293 M3R/inducible RGS4, carbachol calcium flux Fluo4; hits give low values; AID 463111; B-score at 10 µM;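 active = B-score of the integrated calcium signal more than 4 SD below the library mean, with starting fluorescence not abnormally high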;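 also: negative B-score means reduced calcium response which marks RGS4 activation or potentiation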
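System – HEK293 FlpIn-TREx cells, stable M3R, doxycycline-inducible RGS4 · Reagent – ECmax carbachol challenge · Times – compound preincubation 20 min at room temperature before agonist · Technique – Fluo4 fluorescence kinetic imaging of calcium · Measure – B score of integrated Fluo4 ratio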
MrgX1 ag – activates human MrgX1 receptor signaling; MrgX1-HEK293 cells, Fluo-4 calcium fluorescence, agonist mode; hits give high values; 0.44% of 310,000 active; Q96LB2; B-score at 10 µM; AID 588627;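 active = calcium response B-score plate-corrected fluorescence ratio at least 3 library SD, with starting fluorescence B-score inside 5 SD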
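Assay system: MrgX1-expressing HEK293 cells / Amount: fifteen thousand cells per well / Doses: test compound in the initial addition of three / Timing: cells plated overnight, dye loaded 0.5 h 37 °C, 0.5 h room temperature / Technique: kinetic calcium dye fluorescence, Fluo-4 NW / Control set: positive and negative controls per plate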
MrgX1 antag conf – human MrgX1 receptor antagonism, re-confirmation screen. 19% of 2,300 active. remaining BAM8-22 calcium response % of control (hits give low values), % at 10 µM. MrgX1-HEK293, BAM8-22 calcium flux, Fluo-4; hits give low values. AID 602420. shares compounds with MrgX1 antagonist;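 active = remaining agonist calcium response no higher than 100% minus 3 SD of agonist-only control wells, with starting fluorescence near control levels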;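 also: agonist BAM8-22 given at a near maximal EC90 to ECmax level; peak minus minimum fluorescence divided by baseline after agonist addition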
HEK293 Ca flux – activity in parental HEK293 cells lacking MrgX1; 2% of 4,000 active; shares compounds with MrgX1 antagonist; fluorescence ratio F(max-min)/F0 at 10 µM; Fluo-4 calcium fluorescence, FDSS;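 active = duplicate-averaged calcium fluorescence ratio at least three times the standard deviation of buffer wells, a nonspecific response in parental cells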
HEK293 Ca counter – counter-screen for MrgX1 allosteric activators: effect in parental HEK293 cells; shares compounds with MrgX1 antagonist; parental HEK293 calcium flux, Fluo-4 fluorescence ratio; hits give high values; fluorescence ratio F(max-min)/F0 at 10 µM; 0.4% of 4,000 active;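 active = calcium fluorescence ratio, averaged over duplicates, at least 3 SD of the buffer-well ratio, meaning a nonspecific response in receptor-free cells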;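 also: untransfected parental HEK293 lacking MrgX1 used as counterscreen for MrgX1 allosteric activators; fluorescence change taken during the second addition on a kinetic imager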
HEK293 Ca cntr2 – counter-screen for MrgX1 activators: effect in parental HEK293 cells | shares compounds with MrgX1 antagonist | Fluo-4 calcium fluorescence (FDSS); hits give high values | fluorescence ratio F(max-min)/F0 at 10 µM | 8.7% of 4,000 active | AID 624115;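 active = calcium fluorescence ratio at least three times the spread of buffer wells, meaning a non-specific response in parental cells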
Of the large screens only hits and unclear results are named; the others gave an inactive call (follow-up assays come after a bar, where shown). Shown are actives, neighbours in structure and some others; about 3.5% of the full set was active somewhere.

Cc1sc(N2CCN(S(=O)(=O)c3ccc4c(c3)NC(=O)CO4)CC2)nc1-c1ccccc1	none
CCOc1ccc(N2C(=O)CC(NC3CCN(C(=O)c4ccc(F)cc4)CC3)C2=O)cc1 (stereo not drawn)	none
CN(C)CCCN=Cc1c(O)n(Cc2ccc3c(c2)OCO3)c(=O)c2ccccc12	none
O=C(CO/N=C/c1ccccc1O)N1CCc2ccccc21	none
O=S(=O)(NCCN1CCCC1)c1ccc(Cl)cc1	MrgX1 antagonist -4.8 | MrgX1 antag conf inactive | HEK293 Ca flux inactive | HEK293 Ca counter inactive | HEK293 Ca cntr2 inactive
CC1Cc2ccccc2N1S(=O)(=O)c1cccc(C(=O)NCCCO)c1 (stereo not drawn)	none
CCC(C)C(=O)Nc1nc(C)c(-c2csc(Nc3cc(OC)ccc3OC)n2)s1 (stereo not drawn)	MrgX1 antagonist -5.9 | MrgX1 antag conf inactive | HEK293 Ca flux inactive | HEK293 Ca counter inactive | HEK293 Ca cntr2 inactive
CS(=O)(=O)N1CCCC(C(=O)NCc2ccco2)C1 (stereo not drawn)	MrgX1 antagonist -5.1 | MrgX1 antag conf inactive | HEK293 Ca flux inactive | HEK293 Ca counter inactive | HEK293 Ca cntr2 inactive
Cc1ccc(NC(=O)NC2CCCc3ccccc32)cc1 (stereo not drawn)	MrgX1 antagonist -5.3 | MrgX1 antag conf inactive | HEK293 Ca flux inactive | HEK293 Ca counter inactive | HEK293 Ca cntr2 inactive
Cc1[nH]c2ccccc2c1SCc1n[nH]c(=S)n1C	none
CC1CCCCC1NC(=O)COC(=O)CNC(=O)c1cccc(F)c1 (stereo not drawn)	none
COC(=O)c1ccccc1NC(=O)CCn1c(=O)oc2ccccc21	none
CCCSCC(=O)Nc1ncc2c(n1)-c1ccccc1CC2	MrgX1 antagonist -4.66 | MrgX1 antag conf 75.4% | HEK293 Ca flux inactive | HEK293 Ca counter inactive | HEK293 Ca cntr2 inactive
CCOc1cc(/C=C(\C#N)C(=O)Nc2cccc(C(=O)O)c2)cc(Br)c1OC(=O)c1ccc(OC)cc1	MrgX1 antagonist -10, RGS4 pot -8.1 | MrgX1 antag conf inactive | HEK293 Ca flux inactive | HEK293 Ca counter inactive | HEK293 Ca cntr2 50
CCN(CC(=O)Nc1c(F)cccc1F)C(=O)COc1cccc2c1OC(C)(C)C2	MrgX1 antagonist -5.4 | MrgX1 antag conf inactive | HEK293 Ca flux inactive | HEK293 Ca counter inactive | HEK293 Ca cntr2 inactive
CC(C)Cc1nnc(NC(=O)CCC(=O)NC2CCCc3ccccc32)s1 (stereo not drawn)	MrgX1 antagonist -5.2 | MrgX1 antag conf inactive | HEK293 Ca flux inactive | HEK293 Ca counter inactive | HEK293 Ca cntr2 inactive
CCCNC(=O)CS(=O)Cc1nc(-c2ccccc2C)oc1C (stereo not drawn)	none
O=C(Nc1ncc2c(n1)-c1ccccc1CC2)c1ccc(Cl)cc1	MrgX1 antagonist -5.19 | MrgX1 antag conf inactive | HEK293 Ca flux inactive | HEK293 Ca counter inactive | HEK293 Ca cntr2 inactive
CCCOC(=O)Nc1cc(OC)ccc1[N+](=O)[O-]	none
N#CC1=C(N)Oc2n[nH]c(-c3ccccc3)c2C12C(=O)Nc1ccccc12 (stereo not drawn)	none
COc1ccccc1C(=O)Nc1ccnn1C1CCN(C(=O)c2ccoc2)CC1	MrgX1 antagonist -6 | MrgX1 antag conf inactive | HEK293 Ca flux inactive | HEK293 Ca counter inactive | HEK293 Ca cntr2 inactive
Cc1oc(CC(C)C)c(CN)c1C(=O)O	MrgX1 antagonist -4.6 | MrgX1 antag conf inactive | HEK293 Ca flux inactive | HEK293 Ca counter inactive | HEK293 Ca cntr2 inactive
O=[N+]([O-])c1cccc(S(=O)(=O)NCCCN2CCOCC2)c1	none
O=C(O)CSc1ncnc2scc(-c3ccccc3)c12	none
